{"source": "ChEMBL document CHEMBL1687701", "about": "“Discovery of N-Aryl Piperazines as Selective mGlu(5) Potentiators with Efficacy in a Rodent Model Predictive of Anti-Psychotic Activity” (ACS Med Chem Lett, 2010)", "key": {"[1]": {"target": "T1, Metabotropic glutamate receptor 5 (Rattus norvegicus, UniProt P31424)", "T1 sequence (P31424 whole entry)": "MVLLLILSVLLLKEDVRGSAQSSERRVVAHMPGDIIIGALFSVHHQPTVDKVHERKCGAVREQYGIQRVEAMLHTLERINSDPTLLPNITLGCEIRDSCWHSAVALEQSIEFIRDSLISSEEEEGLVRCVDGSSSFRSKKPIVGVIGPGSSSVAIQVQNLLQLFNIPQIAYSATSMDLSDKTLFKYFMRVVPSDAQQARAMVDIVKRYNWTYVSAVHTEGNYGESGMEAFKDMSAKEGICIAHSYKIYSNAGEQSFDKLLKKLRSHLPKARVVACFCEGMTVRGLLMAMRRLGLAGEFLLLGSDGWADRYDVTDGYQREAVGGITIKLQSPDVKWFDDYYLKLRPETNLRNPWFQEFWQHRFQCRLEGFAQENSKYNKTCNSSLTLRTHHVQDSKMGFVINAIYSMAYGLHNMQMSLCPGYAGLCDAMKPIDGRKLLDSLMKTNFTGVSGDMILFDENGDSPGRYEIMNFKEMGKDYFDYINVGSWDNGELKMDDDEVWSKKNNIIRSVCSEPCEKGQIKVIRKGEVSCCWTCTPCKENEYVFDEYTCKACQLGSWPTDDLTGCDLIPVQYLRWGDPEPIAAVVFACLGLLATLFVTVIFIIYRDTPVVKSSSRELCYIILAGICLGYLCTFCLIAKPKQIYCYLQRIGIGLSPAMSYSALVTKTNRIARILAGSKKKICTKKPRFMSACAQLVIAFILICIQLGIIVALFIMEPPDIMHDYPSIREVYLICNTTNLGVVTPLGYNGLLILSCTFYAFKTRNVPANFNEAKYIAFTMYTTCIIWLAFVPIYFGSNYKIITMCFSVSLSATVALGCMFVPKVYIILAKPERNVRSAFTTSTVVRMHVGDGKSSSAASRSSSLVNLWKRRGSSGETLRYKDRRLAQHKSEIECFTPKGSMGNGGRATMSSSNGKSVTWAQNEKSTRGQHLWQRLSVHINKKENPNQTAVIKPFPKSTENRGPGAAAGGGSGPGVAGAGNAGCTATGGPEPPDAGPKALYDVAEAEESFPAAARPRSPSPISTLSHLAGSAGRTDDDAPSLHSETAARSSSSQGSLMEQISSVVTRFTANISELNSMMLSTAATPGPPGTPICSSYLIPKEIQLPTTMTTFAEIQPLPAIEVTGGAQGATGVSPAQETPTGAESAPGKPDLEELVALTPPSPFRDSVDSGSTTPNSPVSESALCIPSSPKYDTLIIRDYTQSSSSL", "assay": "Positive allosteric modulation at rat mGluR5 receptor expressed in HEK293 cells assessed as glutamate-induced calcium fluorescence by Fluo-4/AM dye-based fluorescence assay", "format": "functional, cell-based"}, "[2]": {"target": "Metabotropic glutamate receptor 5 (Rattus norvegicus) (UniProt P31424)", "sequence (P31424 21-1203 limits assumed)": "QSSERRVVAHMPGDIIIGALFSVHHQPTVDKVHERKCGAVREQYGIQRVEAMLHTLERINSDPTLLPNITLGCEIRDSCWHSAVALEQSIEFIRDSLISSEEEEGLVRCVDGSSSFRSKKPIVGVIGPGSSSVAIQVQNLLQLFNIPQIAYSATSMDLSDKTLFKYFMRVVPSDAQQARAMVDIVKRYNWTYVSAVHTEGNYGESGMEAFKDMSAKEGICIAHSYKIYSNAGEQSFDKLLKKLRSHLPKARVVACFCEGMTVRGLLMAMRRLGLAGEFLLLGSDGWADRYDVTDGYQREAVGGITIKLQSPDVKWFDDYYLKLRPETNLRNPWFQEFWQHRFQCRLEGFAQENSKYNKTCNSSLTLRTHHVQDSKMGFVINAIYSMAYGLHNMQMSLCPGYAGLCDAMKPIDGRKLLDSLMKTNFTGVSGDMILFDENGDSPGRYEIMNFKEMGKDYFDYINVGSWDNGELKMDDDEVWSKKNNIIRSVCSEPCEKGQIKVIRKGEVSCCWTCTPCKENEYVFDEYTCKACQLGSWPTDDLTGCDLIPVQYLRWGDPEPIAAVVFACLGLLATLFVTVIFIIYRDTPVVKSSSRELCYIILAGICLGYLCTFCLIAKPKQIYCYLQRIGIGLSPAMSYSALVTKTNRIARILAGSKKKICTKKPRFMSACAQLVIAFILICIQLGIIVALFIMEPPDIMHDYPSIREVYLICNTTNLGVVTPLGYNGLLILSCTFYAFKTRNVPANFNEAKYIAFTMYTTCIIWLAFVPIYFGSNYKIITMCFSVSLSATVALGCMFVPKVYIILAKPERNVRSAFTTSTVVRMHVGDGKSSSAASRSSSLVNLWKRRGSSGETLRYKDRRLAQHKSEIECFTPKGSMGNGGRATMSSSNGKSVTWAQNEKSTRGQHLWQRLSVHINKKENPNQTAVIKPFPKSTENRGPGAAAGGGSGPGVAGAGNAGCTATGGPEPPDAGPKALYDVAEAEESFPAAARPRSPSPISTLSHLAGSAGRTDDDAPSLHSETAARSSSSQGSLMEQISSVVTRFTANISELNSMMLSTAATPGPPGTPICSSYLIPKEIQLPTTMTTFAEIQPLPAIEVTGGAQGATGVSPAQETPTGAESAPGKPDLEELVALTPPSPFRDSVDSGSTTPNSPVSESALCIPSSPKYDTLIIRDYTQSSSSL", "assay": "Positive allosteric modulation at rat mGluR5 receptor expressed in HEK293 cells assessed as glutamate-induced calcium fluorescence at 30 uM by Fluo-4/AM dye-based fluorescence assay in relative to glutamate", "format": "functional, cell-based"}, "[3]": {"target": "Metabotropic glutamate receptor 5 (Rattus norvegicus) (UniProt P31424)", "assay": "Potentiation of rat mGluR5 receptor assessed as fold shift in glutamate concentration response curve at 10 uM relative to control"}, "[4]": {"assay": "Passive transcellular permeability of the compound by PAMPA", "format": "ADME", "settings": "read-out: permeability"}, "[5]": {"assay": "Aqueous solubility of the compound in 0.2M sodium phosphate buffer at pH 7.4 by HPLC", "format": "physicochemical"}, "[6]": {"target": "Metabotropic glutamate receptor 5 (Rattus norvegicus) (UniProt P31424)", "assay": "Positive allosteric modulation at mGluR5 in […] cells at 30 uM by Fluo-4/AM dye-based fluorescence assay", "format": "cell-based"}, "[7]": {"assay": "Metabolic stability in Sprague-Dawley rat liver microsome assessed as compound remaining after 60 mins by LC-MS-MS", "format": "ADME", "settings": "liver microsomes, read-out: Stability"}, "[8]": {"target": "Metabotropic glutamate receptor 3 (Rattus norvegicus) (UniProt P31422)", "sequence (P31422 23-879 limits assumed)": "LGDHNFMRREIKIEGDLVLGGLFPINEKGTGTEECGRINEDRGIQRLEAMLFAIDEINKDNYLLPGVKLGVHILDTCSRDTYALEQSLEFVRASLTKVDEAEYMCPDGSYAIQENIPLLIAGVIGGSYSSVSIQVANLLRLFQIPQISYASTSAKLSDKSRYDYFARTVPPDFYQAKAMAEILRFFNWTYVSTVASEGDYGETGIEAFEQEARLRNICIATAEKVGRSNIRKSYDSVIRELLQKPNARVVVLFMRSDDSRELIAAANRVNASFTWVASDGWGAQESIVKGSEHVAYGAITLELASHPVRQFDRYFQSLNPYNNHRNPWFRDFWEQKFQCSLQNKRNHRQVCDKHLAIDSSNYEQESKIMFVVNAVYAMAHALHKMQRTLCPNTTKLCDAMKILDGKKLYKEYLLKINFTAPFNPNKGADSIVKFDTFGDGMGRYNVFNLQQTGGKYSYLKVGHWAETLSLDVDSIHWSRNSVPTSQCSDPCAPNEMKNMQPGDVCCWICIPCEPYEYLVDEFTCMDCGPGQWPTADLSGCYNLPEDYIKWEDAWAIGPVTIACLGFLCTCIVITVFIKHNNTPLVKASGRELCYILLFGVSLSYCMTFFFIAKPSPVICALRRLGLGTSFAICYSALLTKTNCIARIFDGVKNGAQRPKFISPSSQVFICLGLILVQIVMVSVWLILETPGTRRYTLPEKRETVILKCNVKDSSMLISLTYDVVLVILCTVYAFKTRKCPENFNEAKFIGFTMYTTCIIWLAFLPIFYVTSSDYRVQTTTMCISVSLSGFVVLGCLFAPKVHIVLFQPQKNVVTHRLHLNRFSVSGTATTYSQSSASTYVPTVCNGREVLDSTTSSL", "assay": "Potentiation of rat mGluR3 receptor assessed as fold shift in glutamate concentration response curve at 10 uM relative to control"}, "[9]": {"target": "Metabotropic glutamate receptor 6 (Rattus norvegicus) (UniProt P35349)", "assay": "Potentiation of rat mGluR6 receptor assessed as fold shift in glutamate concentration response curve at 10 uM relative to control"}, "[10]": {"target": "Metabotropic glutamate receptor 8 (Rattus norvegicus) (UniProt P70579)", "sequence (P70579 whole entry)": "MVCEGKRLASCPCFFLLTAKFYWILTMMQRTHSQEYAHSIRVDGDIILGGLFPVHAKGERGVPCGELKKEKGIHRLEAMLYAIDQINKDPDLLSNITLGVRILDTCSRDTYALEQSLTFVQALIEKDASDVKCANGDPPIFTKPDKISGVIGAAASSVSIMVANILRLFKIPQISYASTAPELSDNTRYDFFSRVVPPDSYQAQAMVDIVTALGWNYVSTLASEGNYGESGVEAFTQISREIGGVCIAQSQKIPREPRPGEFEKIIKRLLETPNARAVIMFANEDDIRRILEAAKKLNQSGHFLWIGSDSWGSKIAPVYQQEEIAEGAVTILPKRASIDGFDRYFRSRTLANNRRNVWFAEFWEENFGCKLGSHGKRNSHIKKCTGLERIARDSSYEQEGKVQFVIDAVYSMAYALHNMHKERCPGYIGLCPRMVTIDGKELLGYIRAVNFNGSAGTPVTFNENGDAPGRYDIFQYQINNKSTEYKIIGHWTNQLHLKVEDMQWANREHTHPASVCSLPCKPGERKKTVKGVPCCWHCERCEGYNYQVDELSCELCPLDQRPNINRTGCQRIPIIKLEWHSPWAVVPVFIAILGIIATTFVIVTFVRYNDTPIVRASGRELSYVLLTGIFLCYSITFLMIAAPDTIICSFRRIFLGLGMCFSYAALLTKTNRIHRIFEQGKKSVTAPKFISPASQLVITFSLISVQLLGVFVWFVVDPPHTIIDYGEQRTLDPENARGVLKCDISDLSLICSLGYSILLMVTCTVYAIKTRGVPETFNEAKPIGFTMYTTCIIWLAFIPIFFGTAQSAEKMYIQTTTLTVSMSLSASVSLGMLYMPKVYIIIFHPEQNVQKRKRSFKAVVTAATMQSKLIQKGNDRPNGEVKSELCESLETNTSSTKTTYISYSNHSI", "assay": "Potentiation of rat mGluR8 receptor assessed as fold shift in glutamate concentration response curve at 10 uM relative to control"}, "[11]": {"target": "Metabotropic glutamate receptor 5 (Rattus norvegicus) (UniProt P31424)", "assay": "Displacement of [3H]3-methoxy-PEPy from rat mGluR5 receptor allosteric binding site at 30 uM", "procedure,_shortened": "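Radioligand binding uses [3H]3-methoxy-PEPy at the mGluR5 allosteric site. Displacement is read at the highest compound concentration tested, 30 μM.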"}, "[12]": {"system": "Plasma", "assay": "Plasma protein binding in Sprague-Dawley rat after 4 hrs by LC-MS-MS", "format": "ADME, cell-free"}, "[13]": {"target": "Metabotropic glutamate receptor 4 (Rattus norvegicus) (UniProt P31423)", "assay": "Potentiation of rat mGluR4 receptor assessed as fold shift in glutamate concentration response curve at 10 uM relative to control"}, "[14]": {"assay": "Metabolic stability in human liver microsome assessed as compound remaining after 60 mins by LC-MS-MS", "format": "ADME", "settings": "liver microsomes, read-out: Stability"}, "[15]": {"target": "Metabotropic glutamate receptor 1 (Rattus norvegicus) (UniProt P23385)", "assay": "Potentiation of rat mGluR1 receptor assessed as fold shift in glutamate concentration response curve at 10 uM relative to control"}, "[16]": {"target": "Metabotropic glutamate receptor 7 (Rattus norvegicus) (UniProt P35400)", "assay": "Potentiation of rat mGluR7 receptor assessed as fold shift in glutamate concentration response curve at 10 uM relative to control"}, "[17]": {"target": "Metabotropic glutamate receptor 5 (Rattus norvegicus) (UniProt P31424)", "assay": "Potentiation of rat mGluR5 expressed in HEK293 cells assessed as glutamate-induced calcium fluorescence at 10 uM by Fluo-4/AM dye-based fluorescence assay", "format": "functional, cell-based"}, "[18]": {"target": "Metabotropic glutamate receptor 2 (Rattus norvegicus) (UniProt P31421)", "sequence (P31421 19-872 limits assumed)": "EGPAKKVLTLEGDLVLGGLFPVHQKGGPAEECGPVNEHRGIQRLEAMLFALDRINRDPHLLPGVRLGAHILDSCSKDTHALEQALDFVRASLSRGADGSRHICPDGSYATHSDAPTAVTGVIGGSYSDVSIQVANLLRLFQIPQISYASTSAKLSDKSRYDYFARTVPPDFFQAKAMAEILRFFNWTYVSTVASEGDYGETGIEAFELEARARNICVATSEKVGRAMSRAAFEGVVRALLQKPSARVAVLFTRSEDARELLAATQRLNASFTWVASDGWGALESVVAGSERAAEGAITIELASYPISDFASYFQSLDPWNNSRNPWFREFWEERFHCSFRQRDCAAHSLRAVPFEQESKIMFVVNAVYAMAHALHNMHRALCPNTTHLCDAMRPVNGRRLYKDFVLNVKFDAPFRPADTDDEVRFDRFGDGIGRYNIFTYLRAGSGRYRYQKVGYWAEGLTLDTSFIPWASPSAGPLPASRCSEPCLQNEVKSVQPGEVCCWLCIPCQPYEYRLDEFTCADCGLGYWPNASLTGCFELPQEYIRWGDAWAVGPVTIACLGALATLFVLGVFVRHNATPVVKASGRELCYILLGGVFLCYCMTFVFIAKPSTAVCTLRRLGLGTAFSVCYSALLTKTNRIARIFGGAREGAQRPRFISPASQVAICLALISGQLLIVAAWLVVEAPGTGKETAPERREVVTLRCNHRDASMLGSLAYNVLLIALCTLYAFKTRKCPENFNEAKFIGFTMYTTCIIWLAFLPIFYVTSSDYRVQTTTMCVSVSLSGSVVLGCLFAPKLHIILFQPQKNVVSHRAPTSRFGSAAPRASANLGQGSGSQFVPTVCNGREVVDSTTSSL", "assay": "Potentiation of rat mGluR2 receptor assessed as fold shift in glutamate concentration response curve at 10 uM relative to control"}, "[19]": {"assay": "Aqueous solubility of the compound in 0.1 M citrate buffer at pH 4 by HPLC", "format": "physicochemical"}, "[20]": {"system": "Rattus norvegicus", "assay": "Reversal of amphetamine-induced hyperlocomotion in Sprague-Dawley rat at 56.6 mg/kg, ip administered 30 mins before amphetamine challenge measured for 60 mins", "format": "functional, organism-based", "parameters": "dose 56.6 mg/kg", "procedure,_shortened": "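Rats get vehicle or 56.6 mg/kg compound ip in 20% HP β-cyclodextrin 30 min before 1 mg/kg sc amphetamine, given at 60 min. Ambulations (beam breaks per 5 min interval) are counted for a further 60 min. Groups are 12−14 rats, shown as mean ± SEM, compared with the vehicle + amphetamine group by Dunnett's test.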"}, "[21]": {"system": "Plasma", "assay": "Plasma protein binding in human after 4 hrs by LC-MS-MS", "format": "ADME, cell-free"}, "[22]": {"assay": "Aqueous solubility of the compound in 0.01 N HCl buffer at pH 2 by HPLC", "format": "physicochemical"}, "[23]": {"target": "T1, Metabotropic glutamate receptor 5", "assay": "Negative allosteric modulation at rat mGluR5 receptor"}}, "note": "Calls of active or inactive are those of the source. The calls are words filed in the database; no cut-off is given here."}
{"compound": "N#Cc1cccnc1N1CCN(C(=O)COCc2ccccc2)CC1", "values": [{"measurement": "EC50", "setting": "[1]; read-out: EC50", "result": "> 10", "unit": "µM"}, {"measurement": "Activity", "setting": "[2]", "result": 33, "unit": "%"}]}
{"compound": "O=C(COCc1ccccc1)N1CCN(c2ccccc2[N+](=O)[O-])CC1", "values": [{"measurement": "EC50", "setting": "[1]; read-out: EC50", "result": 1.8, "unit": "µM"}, {"measurement": "Activity", "setting": "[2]", "result": 81, "unit": "%"}]}
{"compound": "O=C(COCc1ccccc1)N1CCN(c2ncccn2)CC1", "values": [{"measurement": "EC50", "setting": "[1]; hek293", "result": "Not Active"}]}
{"compound": "N#Cc1ccccc1N1CCN(C(=O)COCc2ccccc2)CC1", "values": [{"measurement": "fold change (FC)", "setting": "[3]", "result": 12}, {"measurement": "Papp", "setting": "[4]", "result": 2.2, "unit": "×10⁻⁶ cm/s"}, {"measurement": "solubility", "setting": "[5]", "result": "> 80", "unit": "µM"}, {"measurement": "Activity", "setting": "[6]", "result": "< 10", "unit": "%"}, {"measurement": "remaining at 1 h", "setting": "[7]", "result": "< 5", "unit": "%"}, {"measurement": "EC50", "setting": "[1]; read-out: EC50", "result": 1.6, "unit": "µM"}, {"measurement": "Activity", "setting": "[8]", "result": "inactive"}, {"measurement": "Activity", "setting": "[9]", "result": "inactive"}, {"measurement": "Activity", "setting": "[10]", "result": "inactive"}, {"measurement": "Activity", "setting": "[2]", "result": 78, "unit": "%"}, {"measurement": "Activity", "setting": "[11]", "result": "inactive"}, {"measurement": "PPB", "setting": "[12]", "result": 90, "unit": "%"}, {"measurement": "Activity", "setting": "[13]", "result": "inactive"}, {"measurement": "remaining at 1 h", "setting": "[14]", "result": "< 5", "unit": "%"}, {"measurement": "Activity", "setting": "[15]", "result": "inactive"}, {"measurement": "Activity", "setting": "[16]", "result": "inactive"}, {"measurement": "Activity", "setting": "[17]", "result": "Active"}, {"measurement": "Activity", "setting": "[18]", "result": "inactive"}, {"measurement": "solubility", "setting": "[19]", "result": "> 80", "unit": "µM"}, {"measurement": "Activity", "setting": "[20]", "result": "Active"}, {"measurement": "PPB", "setting": "[21]", "result": 94, "unit": "%"}, {"measurement": "solubility", "setting": "[22]", "result": "> 80", "unit": "µM"}]}
{"compound": "O=C(COCc1ccccc1)N1CCN(c2ccccc2Cl)CC1", "values": [{"measurement": "EC50", "setting": "[1]; read-out: EC50", "result": 0.82, "unit": "µM"}, {"measurement": "Activity", "setting": "[2]", "result": 90, "unit": "%"}]}
{"compound": "O=C(COCc1ccccc1)N1CCN(c2nccs2)CC1", "values": [{"measurement": "EC50", "setting": "[1]; read-out: EC50", "result": "> 10", "unit": "µM"}, {"measurement": "Activity", "setting": "[2]", "result": 30, "unit": "%"}]}
{"compound": "O=C(COCc1ccccc1)N1CCN(c2ncccc2C(F)(F)F)CC1", "values": [{"measurement": "EC50", "setting": "[1]; read-out: EC50", "result": 4.3, "unit": "µM"}, {"measurement": "Activity", "setting": "[2]", "result": 70, "unit": "%"}]}
{"compound": "O=C(COCc1ccccc1)N1CCN(c2nc3ccccc3s2)CC1", "values": [{"measurement": "EC50", "setting": "[1]; read-out: EC50", "result": "> 10", "unit": "µM"}, {"measurement": "Activity", "setting": "[2]", "result": 66, "unit": "%"}]}
{"compound": "O=C(N1CCN(c2ccccn2)CC1)C12CC3CC(CC(C3)C1)C2", "values": [{"measurement": "IC50", "setting": "[23]", "result": 0.99, "unit": "µM"}]}
{"compound": "COc1ccccc1N1CCN(C(=O)COCc2ccccc2)CC1", "values": [{"measurement": "EC50", "setting": "[1]; read-out: EC50", "result": 9.2, "unit": "µM"}, {"measurement": "Activity", "setting": "[2]", "result": 86, "unit": "%"}]}
{"compound": "O=C(COCc1ccccc1)N1CCN(c2cccnc2)CC1", "values": [{"measurement": "EC50", "setting": "[1]; hek293", "result": "Not Active"}]}
{"compound": "COC(=O)c1ccccc1N1CCN(C(=O)COCc2ccccc2)CC1", "values": [{"measurement": "EC50", "setting": "[1]; read-out: EC50", "result": "> 10", "unit": "µM"}, {"measurement": "Activity", "setting": "[2]", "result": 51, "unit": "%"}]}
{"compound": "O=C(COCc1ccccc1)N1CCN(c2ccccn2)CC1", "values": [{"measurement": "EC50", "setting": "[1]; read-out: EC50", "result": 5.4, "unit": "µM"}, {"measurement": "Activity", "setting": "[2]", "result": 86, "unit": "%"}]}
